These results are taken from ChEMBL document CHEMBL4513216, “Probing the Open Global Health Chemical Diversity Library for Multistage-Active Starting Points for Next-Generation Antimalarials” (ACS Infect Dis, 2020).

This data set is described as follows: Toxicity liver stage against HepG2, at 10uM. It counts as cell-based. More on the design: test concentration 10 uM, cell line HepG2-A16-CD81EGFP. The note with it: human, HepG2-A16-CD81EGFP cells; read-out: INHIBITION
A digest of the protocol: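 Uninfected HepG2-A16-CD81EGFP cells, 3 × 10^3 per well, 1536-well, plated on prespotted compound at 10 μM final, parasite-free screening media added to match infected plates; puromycin 10 μM positive, DMSO 0.5% negative; run in parallel with 48 h PbLuc assay at 37 °C, 5% CO2; viability by CellTiter-Glo luminescence, normalized to controls.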

As to `Cc1ccccc1-c1cc(NC(=O)CC(C)C)n(CCO)n1`, the cytotoxicity at 10 µM amounted to 7.47%.

With `O=C(c1ccn(-c2cccc(Cl)c2)n1)N1CCN(CCO)CC1`, the cytotoxicity at 10 µM is -17.1%.

Take `CC1CCc2nc(O)c(C(=O)NCc3ccncc3)cc2C1` (stereo not given): the cytotoxicity at 10 µM was -1.37%.

In the case of `CC(NCc1cc2cc(F)ccc2o1)c1nnc2n1CCCC2` (stereo not given), the cytotoxicity at 10 µM is -7.93%.

On to `CC1CN(c2ccc(CNC(=O)NCCn3ccnc3)cn2)CCO1` (stereo not given), for which the cytotoxicity at 10 µM was determined as 8.4%.

`COCCN(Cc1cccc(O)c1)Cc1ccccc1F`: the cytotoxicity at 10 µM came to 4.73%.

Consider `O=C(CN1CCCS1(=O)=O)Nc1ccc(OC(F)F)cc1`, for which the cytotoxicity at 10 µM came to 1.34%.

Take `Cc1ccc(CN(C(=O)C(C)NC(N)=O)C2CC2)cc1C` (stereo not given): the cytotoxicity at 10 µM is 7.47%.

Take `C1CCC(CO[C@@H]2CC[C@H]3[C@H]2OCCN3CC2CCOCC2)C1`: the cytotoxicity at 10 µM was determined as 11.4%.

As to `CN1CC(NC(=O)CCOc2cccc(Cl)c2)CC1=O` (stereo not given), the cytotoxicity at 10 µM was -5.4%.

`CC(C)NC(=O)CCN1CCCC1c1cccc2c1OCCO2` (stereo not given): the cytotoxicity at 10 µM was found to be 0.354%.

Turning to `Cc1n[nH]c2c1C(c1ccsc1)SCC(=O)N2` (stereo not given), the cytotoxicity at 10 µM came out at 4.21%.

As to `Cn1cnnc1C1CCCN(C(=O)NCc2ccc3c(c2)OCO3)C1` (stereo not given), the cytotoxicity at 10 µM was -1.9%.

With `Cc1cn2nc(N3CCCC3C(=O)N3CCSCC3)sc2n1` (stereo not given), the cytotoxicity at 10 µM worked out at 10.9%.

Take `CC(Cn1cccn1)NCc1nc(-c2cccs2)no1` (stereo not given): the cytotoxicity at 10 µM is -8.7%.

With `N#Cc1ccccc1C(=O)N1CCC2(CC(=O)NC2=O)C1` (stereo not given), the cytotoxicity at 10 µM was -19.6%.

Turning to `CC(C)(CNC(=O)C1CCCCN1S(C)(=O)=O)N1CCOCC1` (stereo not given), the cytotoxicity at 10 µM is -7.15%.

Consider `CCNC(=O)CCC(=O)NCC1(O)CCC(C(C)(C)C)CC1` (stereo not given), for which the cytotoxicity at 10 µM amounted to 5.55%.

In the case of `CN(CCCO)Cc1cc(Cl)ccc1OCC(O)CN1CCCCCC1` (stereo not given), the cytotoxicity at 10 µM came to 2.71%.

With `CNS(=O)(=O)c1ccc(C(=O)NCc2ccnc(OC)c2)cc1`, the cytotoxicity at 10 µM was found to be 2.86%.

Consider `CC1CCCCN1Cc1nc(C2CC2)no1` (stereo not given), for which the cytotoxicity at 10 µM is 4.48%.

Take `O=C(NCCNc1ncccn1)N1CCCC(C(F)(F)F)C1` (stereo not given): the cytotoxicity at 10 µM turned out to be 1.05%.

In the case of `CCOC1COC2(CCN(S(=O)(=O)c3cccc(F)c3)CC2)C1` (stereo not given), the cytotoxicity at 10 µM was determined as 5.15%.

With `CC(C)CN1CCC2(C=C(C(=O)N3CCCC3)c3ccccc32)CC1`, the cytotoxicity at 10 µM was -3.12%.

Take `Nc1ccnc(-c2cc(NC3CCNCC3)nc3[nH]ccc23)c1`: the cytotoxicity at 10 µM amounted to 3.18%.

Take `Cn1ccnc1CNC(=O)N(CCCO)C1CCCc2ccccc21` (stereo not given): the cytotoxicity at 10 µM was -6.19%.

Regarding `CC(C)=CCN1C[C@@H]2CC[C@H]1CN(C(=O)Cn1c(C)cc(C)nc1=O)C2`, the cytotoxicity at 10 µM is -4.36%.

In the case of `CC(C)n1c(C2CCCN(CC(=O)NC(N)=O)C2)nc2ccccc21` (stereo not given), the cytotoxicity at 10 µM was -7.9%.

As to `O=c1[nH]c2ccc(S(=O)(=O)N(CCO)Cc3ccncc3)cc2[nH]1`, the cytotoxicity at 10 µM stood at 1.07%.

In the case of `CCc1nc(C)cc(NC(C)C(=O)Nc2cc(F)ccc2C)n1` (stereo not given), the cytotoxicity at 10 µM is -4.44%.

For `O=C(NC1CCC1)[C@@H]1C[C@@H]2CCN(Cc3cccs3)C[C@@H]2O1`, the cytotoxicity at 10 µM was determined as 5.38%.

As for `Cc1nc(CCC(N)=O)cc(C2CCCCN2S(C)(=O)=O)n1` (stereo not given), the cytotoxicity at 10 µM was -13%.

In the case of `Cc1cccc(-c2noc(CN3CCC(N4CCNC4=O)CC3)n2)c1`, the cytotoxicity at 10 µM is 5.34%.

Take `O=C(Nc1cccc(C2SCCS2)c1)C1CCCN1c1nccs1` (stereo not given): the cytotoxicity at 10 µM was -10.1%.

On to `CC(C)c1nc(N2CC[C@@H](N(C)CCc3ccccn3)[C@H](O)C2)no1`, for which the cytotoxicity at 10 µM is -0.662%.

For the compound `Cc1ccc(CN2CCOC3(COCCN(Cc4ccncc4)C3)C2)o1` (stereo not given), the cytotoxicity at 10 µM is -109%.

Take `O=C(NCCc1ccco1)Nc1cc(C(F)(F)F)c[nH]c1=O`: the cytotoxicity at 10 µM is -12.3%.

`Cc1ccccc1NS(=O)(=O)c1cc2c(c(C(=O)O)c1)OCCO2`: the cytotoxicity at 10 µM is -11.7%.

`CC(C)(O)CN1CCN(C(=O)c2ccc3c(c2)COC3)CC1`: the cytotoxicity at 10 µM is -0.644%.

As to `Cc1cc(C)n(CC(C)NC(=O)c2cc(C(C)C)on2)n1` (stereo not given), the cytotoxicity at 10 µM worked out at 0.5%.

Consider `O=C(c1csnn1)N1CCCC(n2cncn2)C1` (stereo not given), for which the cytotoxicity at 10 µM amounted to 5.81%.

For the compound `Cc1ccc(C)c(OCC(O)CN(C)CC(=O)Nc2cc(C)on2)c1` (stereo not given), the cytotoxicity at 10 µM is -14.4%.

As to `Cc1cc(C2CCCN2C(=O)COc2ccc(CC#N)cc2)no1` (stereo not given), the cytotoxicity at 10 µM is -38.9%.

On to `CN1CCN(C2COC3(CCN(c4ccc(C#N)cc4)CC3)C2)CC1` (stereo not given), for which the cytotoxicity at 10 µM came out at 8.95%.

`O=C1CCC2(CCCN(CCn3cc(Cl)cn3)C2)CN1C1CCCC1` (stereo not given): the cytotoxicity at 10 µM came to 4.71%.

Consider `CN(Cc1cccc(F)c1)C(=O)c1cc2c([nH]c1=O)CCCC2=O`, for which the cytotoxicity at 10 µM was -7.45%.

In the case of `CN(CCO)C1CCN(c2ncc3c(n2)CCN3c2ccccc2)CC1`, the cytotoxicity at 10 µM is -2.3%.

In the case of `Cc1n[nH]c(=O)c2c(NC(=O)CN3CCCC(C(F)(F)F)C3)oc(C)c12` (stereo not given), the cytotoxicity at 10 µM is -4.87%.

For `CNC(=O)C(C)CN(C)C(=O)Nc1ccc(F)c(-n2cccc2)c1` (stereo not given), the cytotoxicity at 10 µM is -2.07%.

As for `CN(C)c1ncc(CN2CCOC(C(=O)Nc3ccccc3)C2)cn1` (stereo not given), the cytotoxicity at 10 µM is -3.14%.

For the compound `O=C(NCCNc1ncccn1)N1CCc2ccccc2C1`, the cytotoxicity at 10 µM was -5.65%.

`Cn1ccnc1CN1CCC(CCCc2ccccn2)(C(N)=O)CC1`: the cytotoxicity at 10 µM was -1.31%.

On to `CN(C)C(=O)[C@@H]1C[C@@H]2[C@@H](CCN2Cc2nccs2)O1`, for which the cytotoxicity at 10 µM is -1.42%.

For `COc1cc(C(=O)NS(=O)(=O)c2cncc(Br)c2)cc(OC)c1C`, the cytotoxicity at 10 µM amounted to 4.77%.

As for `O=C(OCc1ccccc1)C1CCCN1Cc1nc(C2CC2)no1` (stereo not given), the cytotoxicity at 10 µM is -5.43%.

With `O=C(c1cnccn1)N1CCN2C[C@H](OCc3ccccc3)C[C@H]2C1`, the cytotoxicity at 10 µM was 1.44%.

For `O=C(Nc1ccccc1OCC(F)F)N[C@@H]1C=C[C@H](CO)C1`, the cytotoxicity at 10 µM was -7.14%.

With `CCn1cnnc1CNC(=O)N1CCN(c2ccccc2OC)CC1`, the cytotoxicity at 10 µM is -6.02%.

As to `CN1CCC(O)(CCNC(=O)[C@@]23CNC[C@@H]2CN(C2CCCC2)C3)CC1`, the cytotoxicity at 10 µM is -1.92%.

Take `COc1cc(N2C[C@H]3OCC[C@H]3[C@H](C(=O)NC3CC3)C2)ncn1`: the cytotoxicity at 10 µM is -8.83%.

Turning to `CCN1Cc2c(C(=O)NC)ncn2-c2ccccc2S1(=O)=O`, the cytotoxicity at 10 µM is -73%.

On to `Cc1ccc(CC(=O)N(C)CC2(O)CCN(c3ccccn3)C2)s1` (stereo not given), for which the cytotoxicity at 10 µM is -10.4%.

Turning to `Cc1cccn2cc(CNCc3cccc4c3OCCCO4)nc12`, the cytotoxicity at 10 µM worked out at 15.5%.

With `CCc1n[nH]c(C2CN(Cc3ncc(CC)o3)CCO2)n1` (stereo not given), the cytotoxicity at 10 µM was -9.79%.

For `Cc1noc(C)c1CN1CCCC2(C1)CN(c1nncs1)CCO2` (stereo not given), the cytotoxicity at 10 µM was determined as 0.922%.

As to `CC(C)CN1CCN(C(=O)c2ccn(C)c(=O)c2)CC1`, the cytotoxicity at 10 µM is -17.2%.

Regarding `c1csc(N2CCCN(Cc3nc(C4CC4)no3)CC2)n1`, the cytotoxicity at 10 µM was -9.68%.

As to `Cn1cnnc1C1CCN(C(=O)COCc2ccccc2Cl)CC1`, the cytotoxicity at 10 µM is -6.07%.

Consider `Cn1ccnc1CN1CCCN(C(=O)COCC2CC2)CC1`, for which the cytotoxicity at 10 µM was -11.8%.

For `c1csc(CN2CCC3(CC2)CCN(CC2CCOCC2)C3)n1`, the cytotoxicity at 10 µM worked out at 3.83%.

Consider `CC(NCCCn1ccnc1)c1ccc(N2CCOC2=O)cc1` (stereo not given), for which the cytotoxicity at 10 µM was -8.48%.

For the compound `COc1ccc(F)c(CN2CCCC(O)(CNCc3ccoc3)C2=O)c1` (stereo not given), the cytotoxicity at 10 µM was found to be 10.9%.

Take `CCn1nc2c(cc1=O)CN(Cc1nc(C)c3ccccc3n1)CC2`: the cytotoxicity at 10 µM was -9.35%.

Turning to `Cc1noc(C)c1-c1nc(C2CCCN(C(=O)CCN)C2)ccc1CO` (stereo not given), the cytotoxicity at 10 µM was -2.53%.

Take `COC(=O)N1CCCN(Cn2nc(C)c(Br)c2C)CC1`: the cytotoxicity at 10 µM was 8.38%.

In the case of `COc1ccc(C(C(=O)O)N2CCC(O)(c3cccnc3)CC2)cc1F` (stereo not given), the cytotoxicity at 10 µM worked out at 50.8%.

As to `CN1CCO[C@@H]2CN(S(=O)(=O)c3ccccc3)CC[C@@H]2C1`, the cytotoxicity at 10 µM is -0.461%.

Consider `COc1cccc(CNCc2c(C)nn(C)c2N(C)C)c1`, for which the cytotoxicity at 10 µM was -2.51%.

Take `CCn1cc2c(n1)C(COCC1CC1)CN(C(=O)c1ccco1)C2` (stereo not given): the cytotoxicity at 10 µM turned out to be 17.6%.

As to `O=C(NCCCn1nc2ccccn2c1=O)Nc1ccc(F)cc1F`, the cytotoxicity at 10 µM is -7.43%.

With `O=S1(=O)[C@@H](c2ccccc2)[C@H](CO)CN1C1CC1`, the cytotoxicity at 10 µM is -4.83%.

On to `CC(=O)NC1CCCN(C(=O)c2ccc(Br)cc2O)C1` (stereo not given), for which the cytotoxicity at 10 µM was -10.4%.

In the case of `O=C(c1ccccc1)N1CCN(CC2CCOc3ccccc3C2)CC1` (stereo not given), the cytotoxicity at 10 µM was -0.966%.

Consider `Cc1cc(CC(=O)N(C)Cc2cccc(OC(C)C)c2)n[nH]1`, for which the cytotoxicity at 10 µM is 1.1%.

As to `O=C(Cc1ccccc1Cl)Nc1ccn(CCN2CCOCC2)n1`, the cytotoxicity at 10 µM is -5.44%.

On to `CCN(CC)C(=O)[C@@H]1C[C@@H](N)CN1c1nc(N(C)C)nc(C)c1C`, for which the cytotoxicity at 10 µM was -24.4%.

Turning to `CCc1nsc(N2CCCN(C(=O)c3ccc(OC)cc3)CC2)n1`, the cytotoxicity at 10 µM was 4.05%.

Turning to `COc1ccc2c(ccn2CCC(=O)O)c1`, the cytotoxicity at 10 µM was determined as 15.4%.

In the case of `CC[C@@]1(O)CCN(C(=O)c2ccsc2)C[C@H]1O`, the cytotoxicity at 10 µM is -9.35%.

For `Cc1nc(N2C[C@@H](CN3CCCN(C)CC3)[C@@H](CO)C2)c2sccc2n1`, the cytotoxicity at 10 µM is -8.64%.

With `COc1ccc(C(=O)C2CCCN(Cc3ccccc3O)C2)c(OC)c1` (stereo not given), the cytotoxicity at 10 µM amounted to 5.45%.

With `CC(C)N1CCC2(CC1)CN(C)C(=O)C[C@H]2C(F)(F)F`, the cytotoxicity at 10 µM was -160%.

Take `Cn1c(C(=O)NC(Cc2ccsc2)c2cccnc2)cc(=O)n(C)c1=O` (stereo not given): the cytotoxicity at 10 µM amounted to 2.61%.

Take `Cc1nc(C(=O)N2CCOCC2)cc(N2CCC(C(N)=O)CC2)n1`: the cytotoxicity at 10 µM turned out to be 1.82%.

Regarding `Cn1c(NCC(O)c2ccc(F)cc2)c(C#N)c(=O)n(C)c1=O` (stereo not given), the cytotoxicity at 10 µM is -7.57%.
